Test results as given in paper PMC9939360 (Acta Pharmaceutica Sinica. B, 2022).
Where two headings read alike, the source gives them in different places. Marks after values point to notes of the source that are not given here.

Legend:
hM4 mAChR [1] = target: T1, hM4 mAChR (Homo sapiens, UniProt P08173); type: binding; settings: for LogαACh (logarithm of the binding cooperativity factor between M4-PAMs and ACh): CHO cells stably expressing hM4, mean ± SEM
T1 sequence (P08173 1-479): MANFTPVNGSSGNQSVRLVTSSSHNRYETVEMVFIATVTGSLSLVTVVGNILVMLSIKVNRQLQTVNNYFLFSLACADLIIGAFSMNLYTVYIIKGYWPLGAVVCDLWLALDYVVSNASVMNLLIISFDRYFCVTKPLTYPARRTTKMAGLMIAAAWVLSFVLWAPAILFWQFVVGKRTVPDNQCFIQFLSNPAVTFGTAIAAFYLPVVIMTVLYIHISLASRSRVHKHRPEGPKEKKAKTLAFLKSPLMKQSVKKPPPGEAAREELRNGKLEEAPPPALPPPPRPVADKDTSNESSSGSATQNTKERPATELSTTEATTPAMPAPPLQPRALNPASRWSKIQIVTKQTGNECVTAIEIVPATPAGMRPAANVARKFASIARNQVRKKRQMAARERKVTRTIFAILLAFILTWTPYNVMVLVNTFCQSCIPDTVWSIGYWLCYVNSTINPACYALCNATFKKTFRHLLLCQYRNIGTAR
In short: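 Intact FlpIn CHO cells stably expressing human M4 were grown in DMEM/5% FBS, plated at 20,000 per well and grown overnight at 37 °C. After PBS washes, cells were incubated with an ACh concentration series, with or without increasing test compound concentrations, plus [3H]-NMS (~0.1 nmol/L). Atropine (10 μmol/L) defined nonspecific binding. Cells were washed with ice-cold 0.9% NaCl and counted by scintillation. KB and α came from an allosteric ternary complex model fit.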

hM4 mAChR [2] = target: T1, hM4 mAChR; test: [35S]-GTPγS binding assay with ACh, operational model of allosterism; type: biochemical; settings: mean ± SEM; for LogβACh (logarithm of the activation cooperativity factors between ACh and M4-PAMs): determined by subtracting (α) from the (αβ) parameters; for LogαβACh (logarithm of the operational functional cooperativity factors between ACh and M4-PAMs) / Logτ (logarithm of the operational efficacy parameter of M4-PAMs as allosteric agonists): hM4 membranes
In short: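 Membranes from FlpInCHO cells stably expressing wild-type human M4, 15 μg per assay, preincubated 60 min at 30 °C with 10 μmol/L GDP and ACh (10 nmol/L–10 mmol/L), with or without M4-PAMs (0.1–10 μmol/L). [35S]GTPγS (1 nmol/L, as added) then given for 30 min at 30 °C. Bound label collected on GF/B filters and counted by scintillation. Data fitted to an operational model of allosterism and agonism.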

M1, M2, M3 and M5 = test: Tango assay, selectivity over other muscarinic subtypes; type: cell-based
In short: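 HEK293 cells stably carrying a tTA-dependent luciferase reporter and a β-arrestin2–TEV fusion were kept in DMEM/10% FBS with puromycin and hygromycin B at 37 °C, 5% CO2. They were transfected, then replated on day 3 at 15,000–20,000 cells/well on poly-L-lysine. On day 4 test compound was added in HEPES/1× HBSS buffer, pH 7.4. On day 5, Bright-Glo luminescence was read after 15–20 min at room temperature (RLU). Carbachol served as reference agonist.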

M4 [3] = settings: rhesus monkeys; cited from earlier work
M4 [4] = settings: humans; cited from earlier work

SMILES | Kb (hM4 mAChR [1]) | LogαACh (logarithm of the binding cooperativity factor between M4-PAMs and ACh) (hM4 mAChR [1]) | LogβACh (logarithm of the activation cooperativity factors between ACh and M4-PAMs) (hM4 mAChR [2]) | LogαβACh (logarithm of the operational functional cooperativity factors between ACh and M4-PAMs) (hM4 mAChR [2]) | Logτ (logarithm of the operational efficacy parameter of M4-PAMs as allosteric agonists) (hM4 mAChR [2]) | selectivity over other muscarinic acetylcholine receptor subtypes (M1, M2, M3 and M5) | peak striatal SUV (M4 [3]) | peak striatal SUV (M4 [4])
CN1Cc2ccc(-c3nc(C#N)ccc3-c3cnn(CC4CCCC4)c3)cc2C1=O [Compound 8, 5-(1-(cyclopentylmethyl)-1H-pyrazol-4-yl)-6-(2-methyl-3-oxoisoindolin-5-yl)picolinonitrile] | 398 nM | 1.7 ± 0.3 | 0.1 ± 0.3 | 1.9 ± 0.2 | 0.3 ± 0.0 |  |  | 
Cc1ccc(-c2cnn(CC3CCCC3)c2)c(-c2ccc3c(c2)C(=O)N(C)C3)n1 [Compound 10, 6-(3-(1-(cyclopentylmethyl)-1H-pyrazol-4-yl)-6-methylpyridin-2-yl)-2-methylisoindolin-1-one] | 316 nM | 1.6 ± 0.2 | 0.4 ± 0.2 | 2.0 ± 0.2 | 0.7 ± 0.0 |  |  | 
Cc1ccc(-c2cnn(CC3CCCC3)c2)c(-c2ccc3c(c2)C(=O)NC3)n1 [Compound 11, 6-(3-(1-(cyclopentylmethyl)-1H-pyrazol-4-yl)-6-methylpyridin-2-yl)isoindolin-1-one] | 501 nM | 1.4 ± 0.2 | 0.5 ± 0.3 | 1.9 ± 0.2 | 0.5 ± 0.0 |  |  | 
CC1(Cn2cc(-c3ccc(C#N)nc3-c3ccc4c(c3)C(=O)N([11CH3])C4)cn2)CCCC1 [[^11C]MK-6884] |  |  |  |  |  |  | ca. 1.2 | ca. 2.5

Continued, in another order:

Kb (hM4 mAChR [1]) | LogαACh (logarithm of the binding cooperativity factor between M4-PAMs and ACh) (hM4 mAChR [1]) | LogβACh (logarithm of the activation cooperativity factors between ACh and M4-PAMs) (hM4 mAChR [2]) | LogαβACh (logarithm of the operational functional cooperativity factors between ACh and M4-PAMs) (hM4 mAChR [2]) | Logτ (logarithm of the operational efficacy parameter of M4-PAMs as allosteric agonists) (hM4 mAChR [2]) | selectivity over other muscarinic acetylcholine receptor subtypes (M1, M2, M3 and M5) | SMILES | peak striatal SUV (M4 [3]) | peak striatal SUV (M4 [4])
398 nM | 1.4 ± 0.1 | 1.1 ± 0.2 | 2.5 ± 0.1 ^f | 0.5 ± 0.0 | selective | N#Cc1ccc(-c2cnn(CC3CCCC3)c2)c(-c2ccc3c(c2)C(=O)N(CCF)C3)n1 [Compound 12, 5-(1-(cyclopentylmethyl)-1H-pyrazol-4-yl)-6-(2-(2-fluoroethyl)-3-oxoisoindolin-5-yl)picolinonitrile] |  | 
398 nM | 1.6 ± 0.2 | 0.8 ± 0.2 | 2.4 ± 0.2 ^f | 0.6 ± 0.0 |  | N#Cc1ccc(-c2cnn(CC3CCCC3)c2)c(-c2ccc3c(c2)C(=O)N(CCCF)C3)n1 [Compound 13, 5-(1-(cyclopentylmethyl)-1H-pyrazol-4-yl)-6-(2-(3-fluoropropyl)-3-oxoisoindolin-5-yl)picolinonitrile] |  | 
